The values that follow come from ChEMBL document CHEMBL3739318, “Orally Bioavailable Metal Chelators and Radical Scavengers: Multifunctional Antioxidants for the Coadjutant Treatment of Neurodegenerative Diseases” (J Med Chem, 2015).

Each structure is given as a SMILES string. Activity calls are given as the source filed them. The calls are words filed in the database; no cut-off is given here.

Series [1] relates to ARPE-19. Briefly: Antioxidant activity in human ARPE19 cells assessed as reduction of xanthine oxidase-mediated superoxide generation preincubated for 1 hr followed by xanthine oxidase challenge for 1 hr by MitoSOX staining-based fluorescence analysis. Type of series: functional, cell-based. The essentials:
(§1)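 Cells washed with PBS, then preincubated 1 h at 37 °C in serum-free medium with 1, 10, 100 or 1000 μM compound, or SOD 25 μg/mL as reference. Xanthine oxidase added (25 mU/mL; ~100 μM superoxide) for 1 h more. After a PBS wash, cells stained with MitoSOX Red (5 μM) for 2 h. Fluorescence read at Ex/Em 510/580 nm.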

Series [2] has as its system SH-SY5Y. In words: Neuroprotective activity against Fenton reagent-induced ROS generation-stimulated cytotoxicity in human SH-SY5Y cells assessed as cell viability at 1 mM after 2 hrs by MTS assay. The format is functional, cell-based. An outline of the steps: (§2)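 Cells in 96-well format exposed 2 h to Fenton reagent (1 mM H2O2 + 1 mM Fe2+) with or without 1 mM compound in 0.16% DMSO. Viability by MTS assay, normalized to untreated cells without Fenton reagent (100%). Mean ± SEM, n = 4. ANOVA.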
(Tetrazolium assays rely on reduction of a dye to a coloured formazan, in cell work by metabolically active cells.)

Series [3] can be described thus: Drug uptake in lens of C57BL/6 mouse assessed per mg of protein at 80 mg/kg, po administered everyday for 14 days by HPLC-MS analysis. Type of series: ADME, organism-based, Lens of camera-type eye. The following applies: in vivo, 336 h. An outline of the steps:
(§3)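 C57BL/6 mice fed chow containing 0.05% compound (~80 mg/kg/day average) for 14 days. Perfused with PBS; brain, lens and neural retina homogenized in ice-cold 10 mM acetate pH 4 with internal standard. Extracted with TCA precipitation and chloroform. Analyzed by reverse-phase C18 HPLC.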

The test system of series [4] is ARPE-19. Briefly: Neuroprotective activity against Fenton reagent-induced ROS generation-stimulated cytotoxicity in human ARPE19 cells assessed as cell viability at 1 mM after 2 hrs by MTS assay. The format is functional, cell-based. The essentials: as §2
Series [5] has as its system ARPE-19. Briefly: Neuroprotective activity against Fenton reagent-induced ROS generation in human ARPE19 cells assessed as increase in GSH level at 1 mM after 2 hrs by DTNB method. Type of series: functional, cell-based. The essentials: (§4)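 Cells grown in 60 or 150 mm dishes and exposed 2 h to Fenton reagent (1 mM H2O2 + 1 mM Fe2+) with or without 1 mM compound in 0.16% DMSO. Intracellular glutathione then measured. Mean ± SEM, n = 6. ANOVA.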

The subject of series [6] is Brain. Briefly: Drug uptake in brain of C57BL/6 mouse assessed per mg of protein at 80 mg/kg, po administered everyday for 14 days by HPLC-MS analysis. Type of series: ADME, organism-based. The conditions noted are these: in vivo, 336 h. The essentials: as §3
Series [7] deals with SH-SY5Y. In words: Neuroprotective activity against Fenton reagent-induced ROS generation in human SH-SY5Y cells assessed as increase in GSH level at 1 mM after 2 hrs by DTNB method. Type of series: functional, cell-based. An outline of the steps:
as §4

The test system of series [8] is SH-SY5Y. Briefly: Antioxidant activity in human SH-SY5Y cells assessed as reduction of xanthine oxidase-mediated superoxide generation preincubated for 1 hr followed by xanthine oxidase challenge for 1 hr by MitoSOX staining-based fluorescence analysis. The format is functional, cell-based. The essentials: as §1
Series [9] can be described thus: Drug uptake in neural retina of C57BL/6 mouse assessed per mg of protein at 80 mg/kg, po administered everyday for 14 days by HPLC-MS analysis. The format is ADME, organism-based. The following applies: in vivo, 336 h. An outline of the steps: as §3
Series [10] concerns ARPE-19. Briefly: Neuroprotective activity against Fenton reagent-induced hydroxy radical-stimulated cytotoxicity in human ARPE19 cells assessed as cell survival at 1 to 1000 uM preincubated for 1 hr followed by Fenton reagent challenge for 2 hrs by fluorescence-based LIVE/DEAD viability/cytotoxicity assay. Type of series: functional. An outline of the steps:
(§5)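 After a PBS wash, cells preincubated 1 h at 37 °C in serum-free medium with 1–1000 μM compound. Fenton reagent (Fe2+/H2O2, 100 μM final) then added for 2 h. Stained 15 min at 37 °C with calcein AM 8 μM and EthD-1 16 μM. Fluorescence read at 494/517 and 528/617 nm. % live cells calculated from blank-corrected single-dye controls; dead-cell control 70% ethanol. Mean ± SEM, n = 6.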

The test system of series [11] is SH-SY5Y. Briefly: Neuroprotective activity against Fenton reagent-induced hydroxy radical-stimulated cytotoxicity in human SH-SY5Y cells assessed as cell survival at 1 to 1000 uM preincubated for 1 hr followed by Fenton reagent challenge for 2 hrs by fluorescence-based LIVE/DEAD viability/cytotoxicity assay. The format is functional. An outline of the steps:
as §5

Series [12] concerns SH-SY5Y. In words: Cytotoxicity against human SH-SY5Y cells assessed as reduction in cell viability at 1 mM after 2 hrs by MTS assay. Type of series: cell-based. The following applies: 1000 µM. An outline of the steps: (§6)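 ARPE-19 grown in DMEM + 4% FBS and SH-SY5Y in EMEM/F12 + 10% FBS, at 37 °C, 5% CO2. Plated at 1 × 10^4 cells/well. Exposed 2 h to 1 mM compound (0.16% DMSO) without oxidant. Viability by MTS. Mean ± SEM, n = 4, ANOVA versus blank control.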

Series [13] in a line: Cytotoxicity against human ARPE19 cells assessed as reduction in cell viability at 1 mM after 2 hrs by MTS assay. Type of series: cell-based. The following applies: arpe-19, 2 h, 1000 µM. An outline of the steps:
as §6

Series [14] can be described thus: Metal chelating activity assessed as stoichiometric ratio of compound to Fe2+ ion at 0.1 to 0.5 mM of compound and metal ion mixture after 45 mins by spectrophotometric analysis. Type of series: physicochemical. The following applies: 0.75 h, 500 µM. An outline of the steps:
(§7)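 Job continuous-variation method at 23 °C. Compound dissolved in acetonitrile, then diluted to 0.1 mM stock in 1 mM acetate pH 6.5. Compound + ion at constant total 0.1–0.5 mM with varied mole fraction. After 45 min equilibration, UV absorbance scanned 210–310 nm. Stoichiometry taken from the intersection of lines. Mean ± SD, n = 3.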

The nature of series [15]: Metal chelating activity assessed as stoichiometric ratio of compound to Cu+ ion at 0.1 to 0.5 mM of compound and metal ion mixture after 45 mins by spectrophotometric analysis. Type of series: physicochemical. The conditions noted are these: 0.75 h, 500 µM. An outline of the steps: as §7
Series [16] can be described thus: Metal chelating activity assessed as stoichiometric ratio of compound to Mn2+ ion at 0.1 to 0.5 mM of compound and metal ion mixture after 45 mins by spectrophotometric analysis. The format is physicochemical. The following applies: 0.75 h, 500 µM. The essentials: as §7
Series [17] can be described thus: Metal chelating activity assessed as stoichiometric ratio of compound to Cu2+ ion at 0.1 to 0.5 mM of compound and metal ion mixture after 45 mins by spectrophotometric analysis. The following applies: 0.75 h, 500 µM. The format is physicochemical. An outline of the steps:
as §7

Series [18] in a line: Metal chelating activity assessed as stoichiometric ratio of compound to Mg2+ ion at 0.1 to 0.5 mM of compound and metal ion mixture after 45 mins by spectrophotometric analysis. Type of series: physicochemical. The conditions noted are these: 0.75 h, 500 µM. The essentials:
as §7

Series [19] is described as follows: Metal chelating activity assessed as stoichiometric ratio of compound to Zn2+ ion at 0.1 to 0.5 mM of compound and metal ion mixture after 45 mins by spectrophotometric analysis. The format is physicochemical. The following applies: 0.75 h, 500 µM. The essentials:
as §7

Series [20] is described as follows: Metal chelating activity assessed as stoichiometric ratio of compound to Fe3+ ion at 0.1 to 0.5 mM of compound and metal ion mixture after 45 mins by spectrophotometric analysis. Type of series: physicochemical. The conditions noted are these: 0.75 h, 500 µM. An outline of the steps:
as §7

Series [21] can be described thus: Metal chelating activity assessed as stoichiometric ratio of compound to Ca2+ ion at 0.1 to 0.5 mM of compound and metal ion mixture after 45 mins by spectrophotometric analysis. The format is physicochemical. The following applies: 0.75 h, 500 µM. An outline of the steps: as §7

On to `CN(C)S(=O)(=O)N1CC(=O)N(c2ncc(O)cn2)C(=O)C1`, for which the Activity result in [1], in [8], in series [10] and in series [11] was “Dose-dependent effect” each time. Also, the outcome in series [2], in series [4], in series [5] and in series [7] was Active. The Drug uptake entry in series [3] is “Active”; in series [6] it was 3 ng/mg; in [9], “Active”.

For `Oc1c(I)cc(Cl)c2cccnc12` [CLIOQUINOL], the Activity entry in series [1] was “Dose-dependent effect”; in [12], 20%; in [8], “Dose-dependent effect”; in series [13] it was 30%; in series [10], “Dose-dependent effect”; in [11], “Dose-dependent effect”. Also, the outcome in [2], in series [4], in series [5] and in series [7] was Active.

In the case of `COc1nc(N2C(=O)CN(S(=O)(=O)N(C)C)CC2=O)nc(OC)c1O`, the Drug uptake entry in series [3] is “Active”; in series [6], 4 ng/mg; in series [9] it was “Active”.

Take `Cc1c(C)c2c(c(C)c1O)CCC(C)(C(=O)O)O2` (centres undefined) [TROLOX]: the Activity entry in series [1] is “Dose-dependent effect”; in series [12] it was “Non-toxic”; in [8], “Dose-dependent effect”; in series [13] it was “Non-toxic”; in [10], “Dose-dependent effect”; in [11] it was “Dose-dependent effect”. Further, the outcome in [2], in series [4], in series [5] and in series [7] was Active.

With `O=C1CCC(=O)N1c1ncc(O)cn1`, the Activity result is “Dose-dependent effect” in series [1]; “Non-toxic” in series [12]; “Dose-dependent effect” in series [8]; “Non-toxic” in series [13]; “Dose-dependent effect” in [10]; “Dose-dependent effect” in [11]. Further, the result in series [2], in [4], in series [5] and in series [7] was Active. Besides, the Drug uptake entry in [3] and in series [9] was “Active” throughout. In addition, the Ratio is reported as 2.06 in series [14]; 2.01 in [15]; 2.14 in [16]; 2.28 in series [17]; 0 in series [18]; 1.87 in [19]. The Ratio in series [20] turned out to be 2.01; in series [21], 0.

With `COc1nc(N2C(=O)CCC2=O)nc(OC)c1O`, the Activity entry is “Dose-dependent effect” in series [1]; “Non-toxic” in series [12]; “Dose-dependent effect” in series [8]; “Non-toxic” in series [13]; “Dose-dependent effect” in [10]; “Dose-dependent effect” in series [11]. The result in [2], in [4], in [5] and in [7] was Active. The Drug uptake entry in series [3] and in series [9] was “Active” each time. For the same molecule, the Ratio in [14] amounted to 2.03; in series [15], 2.03; in series [16] it was 2.22; in [17], 2.13; in series [18], 0; in series [19], 2.01. For the same molecule, the Ratio is on record as 2.12 in [20] and 0 in series [21].
